Results published in ChEMBL document CHEMBL1129288, “Design and synthesis of non-peptide Ras CAAX mimetics as potent farnesyltransferase inhibitors” (J Med Chem, 1996).
pIC50: −log10 of the molar value.

Columns and labels:
[1] = target: T1, Protein farnesyltransferase (Homo sapiens, UniProt P49354+P49356); experiment: In vitro inhibition of Farnesyltransferase; type: protein-complex assay
Method in brief: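 Partially purified FTase from human Burkitt lymphoma (Daudi) cells, incubated with [³H]FPP and recombinant H-Ras-CVLS for 30 min at 37 °C.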

[2] = target: Geranylgeranyl transferase type I (Homo sapiens, UniProt P49354+P53609); experiment: In vitro inhibition of Geranylgeranyl transferase type I; type: protein-complex assay
Method in brief: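 Partially purified GGTase I from human Burkitt lymphoma (Daudi) cells, incubated for 30 min at 37 °C.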

[3] = target: T1, Protein farnesyltransferase; experiment: Inhibition of human Burkitt lymphoma (Daudi) cell farnesyltransferase; conditions: target entry is the homologue from another species

pIC50 [1] | pIC50 [2] | pIC50 [3] | Compound
7.40 | 4.36 | – | COc1cc(NC[C@@H](N)CS)ccc1-c1cccc(C(=O)O)c1
6.82 | – | – | CSCC[C@H](NC(=O)c1ccc(NC(=O)[C@@H](N)CS)cc1)C(=O)O
5.97 | < 4.00 | – | N[C@@H](CS)CNc1ccc(-c2ccccc2)cc1
6.70 | – | – | CC[C@H](C)[C@H](NC(=O)[C@@H](NC(=O)[C@@H](N)CS)C(C)C)C(=O)N[C@@H](CCSC)C(=O)O
– | 3.85 | 6.27 | N[C@@H](CS)CNc1ccc(-c2ccccc2C(=O)O)cc1
4.87 | 4.00 | – | N[C@@H](CS)C(=O)Nc1ccc(-c2cccc(C(=O)O)c2)cc1
4.00 | < 4.00 | – | N[C@@H](CS)C(=O)NCc1cccc(-c2cccc(C(=O)O)c2)c1
6.15 | < 4.00 | – | Cc1cccc(-c2ccc(NC[C@@H](N)CS)cc2)c1
6.04 | < 4.00 | – | COC(=O)c1cccc(-c2ccc(NC[C@@H](N)CS)cc2)c1
6.94 | 4.00 | – | N[C@@H](CS)CNc1ccc(-c2cccc(C(=O)O)c2)cc1
– | < 4.00 | – | N[C@@H](CS)CNc1ccc(-c2ccc(C(=O)O)cc2)cc1
4.96 | 4.46 | – | N[C@@H](CS)CNCc1cccc(-c2cccc(C(=O)O)c2)c1
